This note sets out measurements from ChEMBL document CHEMBL3124808, “C-peptide inhibitors of Ebola virus glycoprotein-mediated cell entry: effects of conjugation to cholesterol and side chain-side chain crosslinking” (Bioorg Med Chem Lett, 2013).

Calls of active or inactive are those of the source. The calls are words filed in the database; no cut-off is given here. Where a SMILES comes first, the peptide text is derived from it. The star is where a group is joined. X1 = CC(C)CCC[C@@H](C)[C@H]1CC[C@H]2[C@@H]3CC=C4C[C@@H](OC(=O)C*)CC[C@]4(C)[C@H]3CC[C@]12C

Common to all, as to assay type: cell-based
The target in data set [1] is T1, Envelope glycoprotein (Zaire ebolavirus (strain Mayinga-76) (ZEBOV) (Zaire Ebola virus)) (UniProt Q05320).
T1 sequence (whole entry): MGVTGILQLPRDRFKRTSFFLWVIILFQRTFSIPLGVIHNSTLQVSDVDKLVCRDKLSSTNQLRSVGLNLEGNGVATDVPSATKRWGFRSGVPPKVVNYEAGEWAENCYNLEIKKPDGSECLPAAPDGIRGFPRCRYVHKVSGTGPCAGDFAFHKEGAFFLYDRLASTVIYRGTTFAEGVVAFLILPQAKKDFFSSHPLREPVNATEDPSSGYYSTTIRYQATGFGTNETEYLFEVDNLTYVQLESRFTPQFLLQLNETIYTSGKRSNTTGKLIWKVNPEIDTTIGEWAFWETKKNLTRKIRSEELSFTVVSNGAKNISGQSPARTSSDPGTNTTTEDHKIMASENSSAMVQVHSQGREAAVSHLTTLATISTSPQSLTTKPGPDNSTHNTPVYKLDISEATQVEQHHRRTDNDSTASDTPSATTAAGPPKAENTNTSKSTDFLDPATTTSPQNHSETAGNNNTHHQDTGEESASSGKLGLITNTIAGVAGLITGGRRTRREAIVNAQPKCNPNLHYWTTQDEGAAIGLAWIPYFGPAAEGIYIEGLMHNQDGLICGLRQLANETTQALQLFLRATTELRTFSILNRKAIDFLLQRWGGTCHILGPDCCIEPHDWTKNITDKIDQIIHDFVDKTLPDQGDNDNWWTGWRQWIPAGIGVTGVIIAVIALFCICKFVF
The data set is described as follows: Inhibition of Vesicular stomatitis virus particle bearing EBOV glycoprotein-mediated viral entry in African green monkey Vero cells at 20 uM incubated for 1 hr prior to viral addition measured after 1 hr by fluorescence microscopy relative to control. A digest of the protocol: (§1)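 Vero host cells were infected with VSV particles bearing the EBOV glycoprotein in place of G, with a matrix protein–eGFP fusion. Primary infection events were quantified by fluorescence confocal microscopy, and inhibition was expressed as fold or percent reduction in infection versus control.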

The test system of data set [2] is Vero. The data set is described as follows: Cytotoxicity against African green monkey Vero cells at 30 to 40 uM by Cyto Tox Glo assay. The settings on record: chlorocebus sabaeus. A digest of the protocol:
(§2)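 Vero cells exposed to peptide were scored for tolerance by visual inspection and by a commercial cell viability assay.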

Data set [3] relates to Vero. The data set is described as follows: Inhibition of Vesicular stomatitis virus envelope glycoprotein G-mediated viral entry in African green monkey Vero cells at >10 uM incubated for 1 hr prior to viral addition measured after 1 hr by fluorescence microscopy relative to control.
Data set [4] concerns Vero. Put plainly: Inhibition of Vesicular stomatitis virus envelope glycoprotein G-mediated viral entry in African green monkey Vero cells at 10 uM incubated for 1 hr prior to viral addition measured after 1 hr by fluorescence microscopy relative to control.
For data set [5], the target named is T1, Envelope glycoprotein (Zaire ebolavirus (strain Mayinga-76) (ZEBOV) (Zaire Ebola virus)). The data set is described as follows: Inhibition of Vesicular stomatitis virus particle bearing EBOV glycoprotein-mediated viral entry in African green monkey Vero cells at 40 uM incubated for 1 hr prior to viral addition measured after 1 hr by fluorescence microscopy relative to control. A digest of the protocol: as §1

The target is the same in data set [6]. Put plainly: Inhibition of Vesicular stomatitis virus particle bearing EBOV glycoprotein-mediated viral entry in African green monkey Vero cells at 75 uM incubated for 1 hr prior to viral addition measured after 1 hr by fluorescence microscopy relative to control.
The target is the same in data set [7]. Put plainly: Inhibition of Vesicular stomatitis virus particle bearing EBOV glycoprotein-mediated viral entry in African green monkey Vero cells incubated for 1 hr prior to viral addition measured after 1 hr by fluorescence microscopy relative to control. Put shortly: as §1
For data set [8] the target is unchanged. Put plainly: Inhibition of Vesicular stomatitis virus particle bearing EBOV glycoprotein-mediated viral entry in African green monkey Vero cells at >20 uM incubated for 1 hr prior to viral addition measured after 1 hr by fluorescence microscopy relative to control. Put shortly:
as §1

Data set [9] deals with Vero. Put plainly: Cytotoxicity against African green monkey Vero cells at 40 uM by Cyto Tox Glo assay. The settings on record: chlorocebus sabaeus. A digest of the protocol:
as §2

Data set [10] deals with Vero. Put plainly: Inhibition of Vesicular stomatitis virus envelope glycoprotein G-mediated viral entry in African green monkey Vero cells incubated for 1 hr prior to viral addition measured after 1 hr by fluorescence microscopy relative to control.
The subject of data set [11] is Vero. The data set is described as follows: Cytotoxicity against African green monkey Vero cells at >15 uM by Cyto Tox Glo assay. The settings on record: chlorocebus sabaeus.
Data set [12] concerns Vero. Put plainly: Inhibition of Vesicular stomatitis virus envelope glycoprotein G-mediated viral entry in African green monkey Vero cells at 40 uM incubated for 1 hr prior to viral addition measured after 1 hr by fluorescence microscopy relative to control.

Take `CC[C@H](C)[C@H](N)C(=O)N[C@@H](CCC(=O)O)C(=O)N1CCC[C@H]1C(=O)N[C@@H](Cc1cnc[nH]1)C(=O)N[C@@H](CC(=O)O)C(=O)N[C@@H](Cc1c[nH]c2ccccc12)C(=O)N[C@H](C(=O)N[C@@H](CCCCN)C(=O)N[C@@H](CC(N)=O)C(=O)N[C@H](C(=O)N[C@H](C(=O)N[C@@H](CC(=O)O)C(=O)N[C@@H](CCCCN)C(=O)N[C@H](C(=O)N[C@@H](CC(=O)O)C(=O)N[C@@H](CCC(N)=O)C(=O)N[C@H](C(=O)N[C@H](C(=O)N[C@@H](Cc1cnc[nH]1)C(=O)N[C@@H](CC(=O)O)C(=O)N[C@@H](Cc1ccccc1)C(=O)N[C@H](C(=O)N[C@@H](CC(=O)O)C(=O)N[C@@H](CCCCN)C(=O)NCC(=O)N[C@@H](CO)C(=O)NCC(=O)N[C@@H](CCCCN)C(=O)N[C@@H](CCCCN)C(=O)N[C@@H](CCCCN)C(=O)N[C@@H](CCCCN)C(=O)N[C@@H](CSCC(=O)O[C@H]1CC[C@@]2(C)C(=CC[C@H]3[C@@H]4CC[C@H]([C@H](C)CCCC(C)C)[C@@]4(C)CC[C@@H]32)C1)C(=O)O)C(C)C)[C@@H](C)CC)[C@@H](C)CC)[C@@H](C)CC)[C@H](C)O)[C@@H](C)CC)[C@@H](C)O`: in data set [1], the inhibition entry is “Active”. For the same compound, the Activity in the data set on Vero [2] turned out to be 20%. Besides, the inhibition with Vero [3] is greater than 99%; with Vero [4], 90%. Besides, the Ratio in [5] is 1000.
`CC[C@H](C)[C@H](NC(=O)CNC(=O)[C@H](CO)NC(=O)CNC(=O)[C@H](CCCNC(=N)N)NC(=O)[C@H](CCCNC(=N)N)NC(=O)[C@H](CCCNC(=N)N)NC(=O)[C@H](CCC(N)=O)NC(=O)[C@H](CCCNC(=N)N)NC(=O)[C@H](CCCNC(=N)N)NC(=O)[C@H](CCCCN)NC(=O)[C@H](CCCCN)NC(=O)[C@H](CCCNC(=N)N)NC(=O)CNC(=O)[C@@H](N)Cc1ccc(O)cc1)C(=O)N[C@@H](CCC(=O)O)C(=O)N1CCC[C@H]1C(=O)N[C@@H](Cc1cnc[nH]1)C(=O)N[C@@H](CC(=O)O)C(=O)N[C@@H](Cc1c[nH]c2ccccc12)C(=O)N[C@H](C(=O)N[C@@H](CCCCN)C(=O)N[C@@H](CC(N)=O)C(=O)N[C@H](C(=O)N[C@H](C(=O)N[C@@H](CC(=O)O)C(=O)N[C@@H](CCCCN)C(=O)N[C@H](C(=O)N[C@@H](CC(=O)O)C(=O)N[C@@H](CCC(N)=O)C(=O)N[C@H](C(=O)N[C@H](C(=O)N[C@@H](Cc1cnc[nH]1)C(=O)N[C@@H](CC(=O)O)C(=O)N[C@@H](Cc1ccccc1)C(=O)N[C@H](C(=O)N[C@@H](CC(=O)O)C(=O)N[C@@H](CCCCN)C(=O)O)C(C)C)[C@@H](C)CC)[C@@H](C)CC)[C@@H](C)CC)[C@@H](C)O)[C@@H](C)CC)[C@@H](C)O`: the inhibition in data set [6] was found to be 99%.
Turning to `CC(C)CCC[C@@H](C)[C@H]1CC[C@H]2[C@@H]3CC=C4C[C@@H](O)CC[C@]4(C)[C@H]3CC[C@]12C`, the inhibition entry in data set [7] is “Active”.
Compound `CC(C)CCC[C@@H](C)[C@H]1CC[C@H]2[C@@H]3CC=C4C[C@@H](OC(=O)CSC[C@H](NC(=O)CNC(=O)[C@H](CO)NC(=O)CNC(=O)[C@H](CCCCN)NC(=O)[C@H](CCCCN)NC(=O)[C@H](CCCCN)NC(=O)[C@@H](N)CCCCN)C(=O)O)CC[C@]4(C)[C@H]3CC[C@]12C` (H-KKKKGSGC(X1)-OH) displayed an inhibition in data set [8] greater than 90%. Also, in [1], the inhibition entry was “Active”.
For the compound `CC[C@H](C)[C@H](NC(=O)CNC(=O)[C@H](CO)NC(=O)CNC(=O)[C@H](CCCCN)NC(=O)[C@H](CCCCN)NC(=O)[C@H](CCCCN)NC(=O)[C@H](CCCCN)NC(=O)[C@@H](N)CSCC(=O)O[C@H]1CC[C@@]2(C)C(=CC[C@H]3[C@@H]4CC[C@H]([C@H](C)CCCC(C)C)[C@@]4(C)CC[C@@H]32)C1)C(=O)N[C@@H](CCC(=O)O)C(=O)N1CCC[C@H]1C(=O)N[C@@H](Cc1cnc[nH]1)C(=O)N[C@@H](CC(=O)O)C(=O)N[C@@H](Cc1c[nH]c2ccccc12)C(=O)N[C@H](C(=O)N[C@@H](CCCCN)C(=O)N[C@@H](CC(N)=O)C(=O)N[C@H](C(=O)N[C@H](C(=O)N[C@@H](CC(=O)O)C(=O)N[C@@H](CCCCN)C(=O)N[C@H](C(=O)N[C@@H](CC(=O)O)C(=O)N[C@@H](CCC(N)=O)C(=O)N[C@H](C(=O)N[C@H](C(=O)N[C@@H](Cc1cnc[nH]1)C(=O)N[C@@H](CC(=O)O)C(=O)N[C@@H](Cc1ccccc1)C(=O)N[C@H](C(=O)N[C@@H](CC(=O)O)C(=O)N[C@@H](CCCCN)C(=O)O)C(C)C)[C@@H](C)CC)[C@@H](C)CC)[C@@H](C)CC)[C@@H](C)O)[C@@H](C)CC)[C@@H](C)O`, the inhibition entry in [1] is “Active”. Also, the Activity with Vero [9] was determined as 20%. For the same compound, the inhibition with Vero [3] was greater than 99%; in the data set on Vero [4], 90%. Also, in data set [5], the Ratio came out at 1000.
On to `CC[C@H](C)[C@H](NC(=O)CNC(=O)[C@H](CO)NC(=O)CNC(=O)[C@H](CCCNC(=N)N)NC(=O)[C@H](CCCNC(=N)N)NC(=O)[C@H](CCCNC(=N)N)NC(=O)[C@H](CCC(N)=O)NC(=O)[C@H](CCCNC(=N)N)NC(=O)[C@H](CCCNC(=N)N)NC(=O)[C@H](CCCCN)NC(=O)[C@H](CCCCN)NC(=O)[C@H](CCCNC(=N)N)NC(=O)CNC(=O)[C@H](Cc1ccc(O)cc1)NC(C)=O)C(=O)N[C@@H](CCC(=O)O)C(=O)N1CCC[C@H]1C(=O)N[C@@H](Cc1cnc[nH]1)C(=O)N[C@@H](CC(=O)O)C(=O)N[C@@H](Cc1c[nH]c2ccccc12)C(=O)N[C@H](C(=O)N[C@@H](CCCCN)C(=O)N[C@@H](CC(N)=O)C(=O)N[C@H](C(=O)N[C@H](C(=O)N[C@H]1CSCC(=O)NCCC[C@H](C(=O)N[C@@H](CCC(N)=O)C(=O)N[C@H](C(=O)N[C@H](C(=O)N[C@@H](Cc2cnc[nH]2)C(=O)N[C@@H](CC(=O)O)C(=O)N[C@@H](Cc2ccccc2)C(=O)N[C@H](C(=O)N[C@@H](CC(=O)O)C(=O)N[C@@H](CCCCN)C(=O)O)C(C)C)[C@@H](C)CC)[C@@H](C)CC)NC(=O)[C@H]([C@@H](C)CC)NC(=O)[C@H](CCCCN)NC1=O)[C@@H](C)O)[C@@H](C)CC)[C@@H](C)O`, for which the inhibition result (in the data set with Vero [10]; in data set [7]) was “Active” each time. The Activity entry in the data set on Vero [11] is listed as “Toxic”.
Regarding `CC[C@H](C)[C@H](NC(=O)CNC(=O)[C@H](CO)NC(=O)CNC(=O)[C@H](CCCNC(=N)N)NC(=O)[C@H](CCCNC(=N)N)NC(=O)[C@H](CCCNC(=N)N)NC(=O)[C@H](CCC(N)=O)NC(=O)[C@H](CCCNC(=N)N)NC(=O)[C@H](CCCNC(=N)N)NC(=O)[C@H](CCCCN)NC(=O)[C@H](CCCCN)NC(=O)[C@H](CCCNC(=N)N)NC(=O)CNC(=O)[C@H](Cc1ccc(O)cc1)NC(C)=O)C(=O)N[C@@H](CCC(=O)O)C(=O)N1CCC[C@H]1C(=O)N[C@@H](Cc1cnc[nH]1)C(=O)N[C@@H](CC(=O)O)C(=O)N[C@@H](Cc1c[nH]c2ccccc12)C(=O)N[C@H](C(=O)N[C@@H](CCCCN)C(=O)N[C@H]1CSCC(=O)NCCC[C@@H](C(=O)N[C@@H](CCCCN)C(=O)N[C@H](C(=O)N[C@@H](CC(=O)O)C(=O)N[C@@H](CCC(N)=O)C(=O)N[C@H](C(=O)N[C@H](C(=O)N[C@@H](Cc2cnc[nH]2)C(=O)N[C@@H](CC(=O)O)C(=O)N[C@@H](Cc2ccccc2)C(=O)N[C@H](C(=O)N[C@@H](CC(=O)O)C(=O)N[C@@H](CCCCN)C(=O)O)C(C)C)[C@@H](C)CC)[C@@H](C)CC)[C@@H](C)CC)NC(=O)[C@H]([C@@H](C)O)NC(=O)[C@H]([C@@H](C)CC)NC1=O)[C@@H](C)O`, the values for the inhibition (with Vero [12]; in [5]) were 80% and 99%, respectively. In addition, the Activity entry with Vero [9] is “Non-toxic”.

As a reminder, the inhibition is the share of the control response that was lost under treatment.
